Source: PubChem BioAssay (several laboratories)
A selection: hits, their analogues and other compounds. The true share with any hit is near 4.2%.
Fh CTSL1 inh = cathepsin L1 inhibition, PFM18AAP counter-screen; recombinant F. hepatica cathepsin L1, Z-Leu-Arg-MCA fluorescence; inhibition, % at 5.96 µM; 300,000 compounds, 0.49% hits; AID 1906;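 active = inhibition above the mean of all tested compounds plus 3 SD, set per screening campaign, cut at about 17% in these data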;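 also: 0% = plate median of test compound wells and 100% = 1 µM Z-Phe-Ala-diazomethylketone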
PfM18AAP inh = blocks P. falciparum M18 aspartyl aminopeptidase; recombinant PfM18AAP, H-Glu-NHMec fluorogenic cleavage; inhibition, % at 7.35 µM; 290,000 compounds, 1.2% hits;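 active = inhibition above the campaign mean inhibition over all tested compounds plus 3 SD, cut at about 28% in these data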;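 also: 0% = plate median of test compound wells and 100% = 2 mM ZnCl2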
SENP1 inh = inhibitors of human SENP1 SUMO protease catalytic domain; recombinant SENP1 catalytic domain, CyPet-SUMO1-YPet FRET cleavage; inhibition, % at 10 µM; 360,000 compounds, 0.21% hits; AID 624204; Q9P0U3;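 active = inhibition at least 30% at 10 µM, raw YFP signal under a set limit, fluorescence ratio 0.5 to 1.5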;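 also: 0% = enzyme with DMSO and 100% = no enzyme wells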
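System: Recombinant human SENP1 catalytic domain, His6-tagged | Incubation: Enzyme reaction for 50 min at room temperature, dark | Medium: Tris pH 8 with BME, BSA, NP40 and catalase | Also added: 25 nM SUMO1 FRET substrate | Compound: 10 µM single point, 0.5% DMSO | Measured by: FRET fluorescence in CFP and YFP emission channels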
AHR activator = human AHR activation. 320,000 compounds, 2.5% hits. activation, % at 5 µM. P35869. AID 2796. AHR-responsive luciferase reporter cells, luminescence; in the data active = activation above about 47%;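 also: 0% = vehicle wells and 100% = reference agonist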
HDAC3 inhib = blocks human histone deacetylase 3. inhibition, % at 8.3 µM. recombinant HDAC3, fluorogenic peptide/trypsin coupled, fluorescence. 320,000 compounds, 0.15% hits. AID 2718; in the data active = inhibition above about 26%, passing the limit was not always enough
FXN GAA850 act = increases GAA850 frataxin promoter reporter activity | HEK293 lucGAA850 FXN promoter luciferase reporter, 24 h; percent of 10 µM SAHA response | activation, % at 6 µM | AID 540364 | 360,000 compounds, 0.56% hits;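 active = activation above the average of all compounds screened plus 3 SD, cutoff fixed separately per campaign, cut at about 7.5% in these data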;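 also: 0% = DMSO wells and 100% = 10 µM SAHA wells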
AHR act confirm = confirmation of human aryl hydrocarbon receptor activators. activation, % at 9 µM. human cells, AHR-responsive luciferase reporter, luminescence. shares compounds with AHR activator. 2,300 compounds, 87% hits; in the data active = activation above about 49%;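 also: HepG2 hepatoma cells carrying a DRE-driven firefly luciferase reporter; 0% = vehicle wells and 100% = reference agonist wells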
PXR counter = PXR activation, counter-screen for AHR activators; shares compounds with AHR activator; cell-based PXR reporter, luciferase luminescence; activation, % at 11.6 µM; 2,300 compounds, 88% hits; in the data active = activation above about 11%;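 also: human hepatoma DPX-2 cells expressing full-length human PXR; 0% = DMSO and 100% = reference agonist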
Target sequence (O75469 whole entry, looked up): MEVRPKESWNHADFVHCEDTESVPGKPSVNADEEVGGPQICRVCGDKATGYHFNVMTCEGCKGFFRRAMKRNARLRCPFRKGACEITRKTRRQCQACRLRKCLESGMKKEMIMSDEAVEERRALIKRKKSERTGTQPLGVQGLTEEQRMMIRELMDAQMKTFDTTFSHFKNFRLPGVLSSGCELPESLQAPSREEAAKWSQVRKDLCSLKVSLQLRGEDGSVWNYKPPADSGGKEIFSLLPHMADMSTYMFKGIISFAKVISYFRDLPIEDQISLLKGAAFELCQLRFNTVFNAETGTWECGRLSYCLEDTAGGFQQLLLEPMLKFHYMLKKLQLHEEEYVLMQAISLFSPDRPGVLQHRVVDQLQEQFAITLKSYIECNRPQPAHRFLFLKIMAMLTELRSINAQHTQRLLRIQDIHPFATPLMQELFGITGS
The depositor's hits bear a star.

NC(=S)N/N=C/c1ccc(-c2ccccc2)o1 was read as Fh CTSL1 inh 13, PfM18AAP inh 7, SENP1 inh -43, AHR activator 93*, HDAC3 inhib 12, FXN GAA850 act 0, AHR act confirm 32 and PXR counter 21*.
For O=[N+]([O-])c1cc(Cl)cc(/C=N\Nc2ccccn2)c1O the results were Fh CTSL1 inh 1, PfM18AAP inh -2, SENP1 inh 1, AHR activator 23, HDAC3 inhib 0 and FXN GAA850 act -2.
For Cc1c(C)n(C(=O)CN2CCC(C)CC2)c2ccccc12 the results were Fh CTSL1 inh 16, PfM18AAP inh 3, SENP1 inh 1, AHR activator 83*, HDAC3 inhib 4, FXN GAA850 act 1, AHR act confirm 53* and PXR counter 15*.
Screening COCC(=O)/C=C1\Sc2ccccc2N1C returned Fh CTSL1 inh 0, PfM18AAP inh 9, SENP1 inh -3, AHR activator -2, HDAC3 inhib -2 and FXN GAA850 act 3.
CCC(=O)Nc1cc(-c2nc3ncccc3o2)ccc1Cl was read as Fh CTSL1 inh 1, PfM18AAP inh -4, SENP1 inh 1, AHR activator 110*, HDAC3 inhib -1, FXN GAA850 act 0, AHR act confirm 97* and PXR counter 16*.
`CCOc1ccccc1NC(=O)NCc1ccc2c(c1)OCO2` gave Fh CTSL1 inh -2, PfM18AAP inh -2, SENP1 inh -1, AHR activator 97*, HDAC3 inhib 2, FXN GAA850 act 1, AHR act confirm 74* and PXR counter 40*.
Screening C=CCCC(=O)Nc1nc(C)c(-c2csc(Nc3ccccc3OC)n2)s1 returned Fh CTSL1 inh 0, PfM18AAP inh 8, SENP1 inh -4, AHR activator 101*, HDAC3 inhib 8, FXN GAA850 act -5, AHR act confirm 65* and PXR counter 31*.
C/C(=N/NC(=S)Nc1cccc(C)c1)c1cccc([N+](=O)[O-])c1 was read as Fh CTSL1 inh 6, PfM18AAP inh 5, SENP1 inh 0, AHR activator 106*, HDAC3 inhib 6, FXN GAA850 act 1, AHR act confirm 83* and PXR counter 100*.
Screening C=C1[C@H](C)CN[C@H]1CCO returned SENP1 inh 2 and FXN GAA850 act 1.
COc1ccc(CCNc2oc(-c3ccccc3OC)nc2C#N)cc1 was read as Fh CTSL1 inh -4, PfM18AAP inh 8, SENP1 inh -3, AHR activator 14, HDAC3 inhib -85 and FXN GAA850 act 0.
`CC(=O)Nc1cccc(-c2csc(Nc3ccc(C)cn3)n2)c1` gave Fh CTSL1 inh 8, PfM18AAP inh -6, SENP1 inh 2, AHR activator 145*, HDAC3 inhib 8, FXN GAA850 act 4, AHR act confirm 24 and PXR counter 34*.
`COc1ccc2nc(N3CCCCC3)c(/C=C3\SC(=S)NC3=O)cc2c1` gave Fh CTSL1 inh 7, PfM18AAP inh -4, SENP1 inh 92, AHR activator 0, HDAC3 inhib 4 and FXN GAA850 act 2.
`COc1ccccc1C(=O)Nc1ccc2c(c1)OCO2` gave Fh CTSL1 inh -2, PfM18AAP inh -1, SENP1 inh 0, AHR activator 146*, HDAC3 inhib 1, FXN GAA850 act 4, AHR act confirm 147* and PXR counter 53*.
`NC(=S)N/N=C\c1ccc(-c2cccc(Cl)c2Cl)o1` gave Fh CTSL1 inh 19*, PfM18AAP inh -6, SENP1 inh -11, AHR activator 107*, HDAC3 inhib 14, FXN GAA850 act 1, AHR act confirm 110* and PXR counter 26*.
For CCn1c(SCC(=O)NCC2CCCO2)nnc1-c1ccc(Cl)cc1 (centres undefined) the results were Fh CTSL1 inh -2, PfM18AAP inh -16, SENP1 inh 0, AHR activator 2, HDAC3 inhib inconclusive and FXN GAA850 act 0.
O=C(NC1CCCC1)c1c(O)nc2sccn2c1=O was read as Fh CTSL1 inh 5, SENP1 inh 0, AHR activator 85*, HDAC3 inhib -1, FXN GAA850 act 0, AHR act confirm 114* and PXR counter 10.
Screening Cc1cccc(C)c1OCC(=O)Nc1ccc2c(c1)OCCO2 returned Fh CTSL1 inh 0, PfM18AAP inh -6, SENP1 inh 0, AHR activator -5, HDAC3 inhib -2 and FXN GAA850 act -2.
COc1cc(-c2c(C(=O)c3ccccc3)[nH]c(N)c2C(N)=O)ccc1F was read as SENP1 inh 0.
`CCOc1ccc2nc(NC(=O)CN3C(=O)NC4(CCCC4)C3=O)sc2c1` gave Fh CTSL1 inh 0, SENP1 inh 0, AHR activator 2, HDAC3 inhib 2 and FXN GAA850 act 2.
For CC(C)C(NC(=O)c1ccccc1F)C(=O)NCCCn1ccnc1 (centres undefined) the results were SENP1 inh -2, AHR activator 7, HDAC3 inhib 0 and FXN GAA850 act 1.
For COc1ccc(OC)c(-c2csc(NC(=O)COC(=O)c3ccc(NC(=O)CC#N)cc3)n2)c1 the results were SENP1 inh -23, AHR activator 80*, HDAC3 inhib -10, FXN GAA850 act 0, AHR act confirm 27 and PXR counter 9.
`CCOC(=O)C1(C)CCCN(C(=O)c2ccc(OC)cc2OC)C1` (centres undefined) gave SENP1 inh 2 and FXN GAA850 act 0.
For CCOC1=C2[C@H](c3ccccc3)N(S(=O)(=O)c3ccc(C)cc3)C(C(C)(C)C)[C@H]2C(C#N)(C#N)C(C#N)(C#N)C1 (some centres undefined) the results were SENP1 inh 1.
Screening Cc1cc(C)cc(CC(=O)N2CCC2(C)C(=O)NS(=O)(=O)c2cc(C)ccc2F)c1 (centres undefined) returned SENP1 inh 2 and FXN GAA850 act -1.
CCOC(=O)c1oc2ccccc2c1NC(=O)COC was read as Fh CTSL1 inh 0, PfM18AAP inh -4, SENP1 inh 1, AHR activator 89*, HDAC3 inhib -3, FXN GAA850 act 2, AHR act confirm 104* and PXR counter 15*.
For Cc1ccc(-c2ccc(/C=N/NC(N)=S)o2)cc1 the results were Fh CTSL1 inh 12, PfM18AAP inh -3, SENP1 inh -33, AHR activator 100*, HDAC3 inhib -5, FXN GAA850 act 3, AHR act confirm 90* and PXR counter 13*.
